Legend:
Chymotrypsinogen A = Chymotrypsinogen A (Bos taurus, UniProt P00766); assay: Concentration required to inhibit enzymatic cleavage of the chromogenic substrate (Suc-Ala-Ala-Pro-Phe-pNA) for chymotrypsin in vitro.
[1] = Concentration required to inhibit enzymatic cleavage of the chromogenic substrate (Suc-Ala-Ala-Ala-AMC) for pancreatic elastase in vitro.; parameters: species or system Homo sapiens
Kallikrein-1 = Kallikrein-1 (Homo sapiens, UniProt P06870); assay: Concentration required to inhibit enzymatic cleavage of the chromogenic substrate (H-D-Val-Leu-Arg-pNA) for pancreatic kallikrein in vitro.
[2] = Half-life in rat plasma.; assay type: ADME, organism-based
Procedure, shortened: (§1)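 Compound in MeOH (1 mg/mL stock) incubated with rat or dog plasma, liver homogenate or small intestine homogenate at 37 °C for 120 min; aliquots taken at regular intervals into acetonitrile with 1% methanesulfonic acid at 5 °C, centrifuged 10 000 rpm 1 min, analyzed by HPLC to give hydrolysis half-life (min) and products.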

[3] = Half-life in dog plasma.; assay type: ADME, organism-based, Canis lupus familiaris; procedure, shortened: as §1
Neutrophil elastase = target: T1, Neutrophil elastase (Homo sapiens, UniProt P08246); assay: Concentration required to inhibit enzymatic cleavage of the chromogenic substrate (MeO-Suc-Ala-Ala-Pro-Val-pNA) for sputum elastase in vitro.
T1 sequence (P08246 whole entry): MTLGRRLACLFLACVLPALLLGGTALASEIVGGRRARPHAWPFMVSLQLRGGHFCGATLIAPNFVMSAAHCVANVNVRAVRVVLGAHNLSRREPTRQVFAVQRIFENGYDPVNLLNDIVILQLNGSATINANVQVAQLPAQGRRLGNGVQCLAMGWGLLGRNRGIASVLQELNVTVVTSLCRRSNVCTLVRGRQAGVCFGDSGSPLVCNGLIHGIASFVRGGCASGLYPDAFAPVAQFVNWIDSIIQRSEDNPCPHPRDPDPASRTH

[4] = Half-life in rat small intestine homogenate.; assay type: ADME, organism-based; procedure, shortened: as §1
Prothrombin = Prothrombin (Homo sapiens, UniProt P00734); assay: Concentration required to inhibit enzymatic cleavage of the chromogenic substrate (H-D-Phe-Pip-Arg-pNA) thrombin in vitro.
[5] = Area under the plasma concentration was determined in fasted Beagle dogs after peroral administration of 20 mg/kg; assay type: ADME, organism-based, Canis lupus familiaris; parameters: dose 20 mg/kg, route oral; details: dog, po
Procedure, shortened: (§2)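 Fasted beagle dogs dosed orally; plasma (0.2 mL) deproteinized with acetonitrile containing 1% methanesulfonic acid at 5 °C, centrifuged 10 min at 3000 rpm at 5 °C, analyzed by HPLC with n-propyl or iso-amyl 4-hydroxybenzoate as internal standard.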

[6] = Half-life in dog small intestine homogenate.; assay type: ADME, organism-based, Canis lupus familiaris; procedure, shortened: as §1
Plasminogen = Plasminogen (Rattus norvegicus, UniProt Q01177); assay: Concentration required to inhibit enzymatic cleavage of the chromogenic substrate (H-D-Val-Leu-Lys-pNA) for plasmin in vitro.
[7] = Half-life in dog liver homogenate.; assay type: ADME, organism-based, Canis lupus familiaris; procedure, shortened: as §1
Serine protease 1 = Serine protease 1 (Homo sapiens, UniProt P07477); assay: Concentration required to inhibit enzymatic cleavage of the chromogenic substrate (Boc-Phe-Ser-Arg-AMC) for trypsin in vitro.
Plasma kallikrein = Plasma kallikrein (Homo sapiens, UniProt P03952); assay: Concentration required to inhibit enzymatic cleavage of the chromogenic substrate (H-D-Pro-Phe-Arg-pNA) for plasma kallikrein in vitro.
[8] = Half-life in rat liver homogenate.; assay type: ADME, organism-based; procedure, shortened: as §1
Cathepsin G = target: T2, Cathepsin G (Homo sapiens, UniProt P08311); assay: Concentration required to inhibit enzymatic cleavage of the chromogenic substrate (MeO-Suc-Ala-Ala-Pro-Met-pNA) for cathepsin G in vitro.
T2 sequence (P08311 whole entry): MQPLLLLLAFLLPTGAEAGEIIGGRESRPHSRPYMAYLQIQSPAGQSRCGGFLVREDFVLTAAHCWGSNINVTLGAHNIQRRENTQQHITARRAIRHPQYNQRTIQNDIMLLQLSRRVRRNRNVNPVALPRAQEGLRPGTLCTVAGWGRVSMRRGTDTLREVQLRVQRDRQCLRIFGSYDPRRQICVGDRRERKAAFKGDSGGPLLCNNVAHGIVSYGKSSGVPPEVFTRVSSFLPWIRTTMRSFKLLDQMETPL

[9] = Area under the plasma concentration was determined in fasted Beagle dogs after peroral administration of 100 mg/kg; assay type: ADME, organism-based, Canis lupus familiaris; parameters: dose 100 mg/kg, route oral; details: dog, po; procedure, shortened: as §2

Chain of Plasma kallikrein (P03952 whole entry, looked up): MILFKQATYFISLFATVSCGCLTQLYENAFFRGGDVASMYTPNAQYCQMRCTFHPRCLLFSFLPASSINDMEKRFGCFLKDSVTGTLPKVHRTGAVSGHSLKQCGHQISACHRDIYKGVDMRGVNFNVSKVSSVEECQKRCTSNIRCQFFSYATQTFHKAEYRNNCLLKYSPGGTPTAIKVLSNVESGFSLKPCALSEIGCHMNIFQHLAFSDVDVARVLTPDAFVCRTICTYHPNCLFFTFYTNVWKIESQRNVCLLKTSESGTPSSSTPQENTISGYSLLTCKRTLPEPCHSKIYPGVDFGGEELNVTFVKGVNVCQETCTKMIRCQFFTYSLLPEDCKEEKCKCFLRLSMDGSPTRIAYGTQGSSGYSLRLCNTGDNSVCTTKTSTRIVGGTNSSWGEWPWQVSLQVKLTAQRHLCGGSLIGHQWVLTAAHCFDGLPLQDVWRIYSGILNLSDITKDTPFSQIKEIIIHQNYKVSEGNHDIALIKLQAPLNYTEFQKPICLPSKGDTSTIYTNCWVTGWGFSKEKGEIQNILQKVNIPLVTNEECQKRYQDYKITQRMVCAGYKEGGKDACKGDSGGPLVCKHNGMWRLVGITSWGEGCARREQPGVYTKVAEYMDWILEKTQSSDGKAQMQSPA
Chain of Kallikrein-1 (P06870 whole entry): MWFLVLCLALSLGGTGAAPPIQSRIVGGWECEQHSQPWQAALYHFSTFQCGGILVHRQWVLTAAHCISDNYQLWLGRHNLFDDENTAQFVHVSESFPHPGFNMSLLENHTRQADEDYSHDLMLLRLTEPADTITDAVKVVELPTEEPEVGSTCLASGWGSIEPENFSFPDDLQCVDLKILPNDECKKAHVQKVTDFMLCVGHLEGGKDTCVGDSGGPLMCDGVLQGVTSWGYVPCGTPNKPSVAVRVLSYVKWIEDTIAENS
Chain of Plasminogen (Q01177 97-581 limits assumed): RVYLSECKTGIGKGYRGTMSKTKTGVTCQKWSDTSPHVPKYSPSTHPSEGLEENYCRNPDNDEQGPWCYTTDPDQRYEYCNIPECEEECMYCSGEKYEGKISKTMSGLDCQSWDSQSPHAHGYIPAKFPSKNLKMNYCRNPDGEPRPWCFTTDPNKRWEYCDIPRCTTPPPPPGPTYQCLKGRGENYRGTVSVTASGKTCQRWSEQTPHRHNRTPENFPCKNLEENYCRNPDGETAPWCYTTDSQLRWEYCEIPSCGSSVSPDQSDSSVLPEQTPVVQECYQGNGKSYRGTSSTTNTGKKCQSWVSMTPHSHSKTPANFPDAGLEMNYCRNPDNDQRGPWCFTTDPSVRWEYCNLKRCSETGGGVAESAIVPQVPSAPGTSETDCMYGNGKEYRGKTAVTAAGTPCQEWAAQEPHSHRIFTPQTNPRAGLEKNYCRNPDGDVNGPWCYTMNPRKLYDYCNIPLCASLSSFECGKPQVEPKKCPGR
Chain of Plasminogen (Q01177 582-812 limits assumed): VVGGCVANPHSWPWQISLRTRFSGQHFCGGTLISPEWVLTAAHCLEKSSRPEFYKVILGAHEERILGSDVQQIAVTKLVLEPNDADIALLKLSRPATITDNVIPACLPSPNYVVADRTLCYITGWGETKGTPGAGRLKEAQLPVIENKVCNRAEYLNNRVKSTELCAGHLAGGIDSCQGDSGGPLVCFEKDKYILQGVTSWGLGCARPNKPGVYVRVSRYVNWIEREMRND
Chain of Serine protease 1 (P07477 whole entry): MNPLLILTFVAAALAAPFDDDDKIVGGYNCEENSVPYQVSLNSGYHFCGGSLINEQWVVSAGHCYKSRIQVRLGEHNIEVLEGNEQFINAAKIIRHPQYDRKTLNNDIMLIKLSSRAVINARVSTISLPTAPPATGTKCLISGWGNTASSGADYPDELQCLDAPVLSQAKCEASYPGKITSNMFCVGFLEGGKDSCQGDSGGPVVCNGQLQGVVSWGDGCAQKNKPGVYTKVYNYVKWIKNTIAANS

In the case of `C=CCN(CC(=O)O)C(=O)/C(C)=C/c1ccc(C(=O)Oc2ccc(C(=N)N)cc2)cc1.CS(=O)(=O)O`, the IC50 (Chymotrypsinogen A) is reported as > 100 µM, the IC50 [1] is reported as > 100 µM and the IC50 (Kallikrein-1) is reported as > 100 µM. For the same molecule, the half-life [2] was > 60 min, the half-life [3] was 15 min and the IC50 (Neutrophil elastase) was > 100 µM. The half-life [4] was > 60 min, the IC50 (Prothrombin) was 35 µM and the AUC [5] was 5.23 µg·h/mL. The half-life [6] was > 60 min, the IC50 (Plasminogen) was 1.83 µM and the half-life [7] was > 60 min. The IC50 (Serine protease 1) was 0.00413 µM, the IC50 (Plasma kallikrein) was 0.0965 µM and the half-life [8] was > 60 min. For the same molecule, the IC50 (Cathepsin G) was > 100 µM and the AUC [9] was 27 µg·h/mL.
For `C=CCN(CC(=O)OCC)C(=O)/C(C)=C/c1ccc(C(=O)Oc2ccc(C(=N)N)cc2)cc1.CS(=O)(=O)O`, the IC50 (Chymotrypsinogen A) was > 100 µM, the IC50 [1] was > 100 µM and the IC50 (Kallikrein-1) was 15.7 µM. For the same molecule, the half-life [2] was < 1 min, the half-life [3] was 25 min and the IC50 (Neutrophil elastase) was > 100 µM. The half-life [4] was 11 min, the IC50 (Prothrombin) was 3.66 µM and the half-life [6] was > 60 min. For the same molecule, the IC50 (Plasminogen) was 0.873 µM, the half-life [7] was < 1 min and the IC50 (Serine protease 1) was 0.0112 µM. For the same molecule, the IC50 (Plasma kallikrein) was 0.19 µM, the half-life [8] was < 1 min and the IC50 (Cathepsin G) was > 100 µM.
With `CN(C)C(=O)COC(=O)Cc1ccc(OC(=O)c2ccc(NC(=N)N)cc2)cc1.CS(=O)(=O)O` [CAMOSTAT MESILATE] the IC50 (Chymotrypsinogen A) was > 100 µM, the IC50 [1] was > 100 µM and the IC50 (Kallikrein-1) was 34.1 µM. The IC50 (Neutrophil elastase) was > 100 µM, the AUC [5] was 1.82 µg·h/mL and the IC50 (Plasminogen) was 2.62 µM. For the same molecule, the IC50 (Serine protease 1) was 0.0506 µM, the IC50 (Plasma kallikrein) was 1.48 µM and the IC50 (Cathepsin G) was > 100 µM.
For `N=C(N)Nc1ccc(C(=O)Oc2ccc(CC(=O)O)cc2)cc1`, the IC50 (Chymotrypsinogen A) was > 100 µM, the IC50 [1] was > 100 µM and the IC50 (Kallikrein-1) was > 100 µM. The IC50 (Neutrophil elastase) was > 100 µM, the IC50 (Prothrombin) was 108 µM and the IC50 (Plasminogen) was 12.5 µM. The IC50 (Serine protease 1) was 0.055 µM, the IC50 (Plasma kallikrein) was 2.32 µM and the IC50 (Cathepsin G) was > 100 µM.

From ChEMBL document CHEMBL1128424, “New orally active serine protease inhibitors” (J Med Chem, 1995)
